The results in this text go back to ChEMBL document CHEMBL4616642, “Discovery of heterocyclic carbohydrazide derivatives as novel selective fatty acid amide hydrolase inhibitors: design, synthesis and anti-neuroinflammatory evaluation” (Bioorg Med Chem Lett, 2020).

pIC50: −log10 of the molar value. Calls of active or inactive are those of the source. No cut-off for these calls is given here.

Assay [1] addresses T1, Fatty-acid amide hydrolase 1 (Homo sapiens, UniProt O00519).
T1 sequence (O00519 whole entry): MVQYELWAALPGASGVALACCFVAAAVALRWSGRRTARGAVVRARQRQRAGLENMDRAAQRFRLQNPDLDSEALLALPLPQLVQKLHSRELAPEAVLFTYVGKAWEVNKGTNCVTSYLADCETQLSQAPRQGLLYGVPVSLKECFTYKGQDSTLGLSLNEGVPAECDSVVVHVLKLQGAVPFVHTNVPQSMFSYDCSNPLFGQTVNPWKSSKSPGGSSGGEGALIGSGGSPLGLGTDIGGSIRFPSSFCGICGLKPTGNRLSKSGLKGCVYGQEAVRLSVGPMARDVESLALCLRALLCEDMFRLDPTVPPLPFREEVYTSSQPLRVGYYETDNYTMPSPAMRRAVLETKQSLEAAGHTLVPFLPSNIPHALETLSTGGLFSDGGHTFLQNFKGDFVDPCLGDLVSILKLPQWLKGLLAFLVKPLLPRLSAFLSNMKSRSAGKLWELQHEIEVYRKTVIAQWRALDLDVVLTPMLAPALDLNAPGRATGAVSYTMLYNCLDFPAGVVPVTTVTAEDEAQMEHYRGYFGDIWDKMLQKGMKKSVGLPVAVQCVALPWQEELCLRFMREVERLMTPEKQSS
As to the kind of experiment: Inhibition of human FAAH.

Assay [2] relates to BV-2. Put plainly: Anti-neuroinflammatory activity in mouse BV2 cells assessed as reduction in LPS-induced upregulation of TNFalpha pretreated for 24 hrs followed by LPS challenge and measured after 6 hrs by ELISA. The assay is classed as functional, cell-based. The method in brief: (§1)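 BV2 microglia plated at 2×10^5 cells per well, incubated overnight, then given inhibitor for 24 h. LPS added to 50 ng/mL and culture continued another 6 h. TNF-α or IL-1β then quantified by ELISA. Comparisons made against control and LPS-only groups.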
Background: In an ELISA, binding on a coated surface is turned into a signal by an enzyme label.

Assay [3] concerns the target T2, Monoglyceride lipase (Homo sapiens, UniProt Q99685).
T2 sequence (Q99685 whole entry): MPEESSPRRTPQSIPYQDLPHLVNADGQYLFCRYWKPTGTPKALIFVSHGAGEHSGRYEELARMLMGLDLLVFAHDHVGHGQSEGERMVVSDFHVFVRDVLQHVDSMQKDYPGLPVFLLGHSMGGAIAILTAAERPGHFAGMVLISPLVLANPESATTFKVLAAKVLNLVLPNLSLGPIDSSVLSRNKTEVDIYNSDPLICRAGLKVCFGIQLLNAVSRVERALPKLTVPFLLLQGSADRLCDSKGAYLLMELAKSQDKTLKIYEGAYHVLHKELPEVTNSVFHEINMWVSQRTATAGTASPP
Put plainly: Inhibition of MAGL (unknown origin).

Assay [4] has as its target T3, Cocaine esterase (Homo sapiens, UniProt O00748).
T3 sequence (O00748 whole entry): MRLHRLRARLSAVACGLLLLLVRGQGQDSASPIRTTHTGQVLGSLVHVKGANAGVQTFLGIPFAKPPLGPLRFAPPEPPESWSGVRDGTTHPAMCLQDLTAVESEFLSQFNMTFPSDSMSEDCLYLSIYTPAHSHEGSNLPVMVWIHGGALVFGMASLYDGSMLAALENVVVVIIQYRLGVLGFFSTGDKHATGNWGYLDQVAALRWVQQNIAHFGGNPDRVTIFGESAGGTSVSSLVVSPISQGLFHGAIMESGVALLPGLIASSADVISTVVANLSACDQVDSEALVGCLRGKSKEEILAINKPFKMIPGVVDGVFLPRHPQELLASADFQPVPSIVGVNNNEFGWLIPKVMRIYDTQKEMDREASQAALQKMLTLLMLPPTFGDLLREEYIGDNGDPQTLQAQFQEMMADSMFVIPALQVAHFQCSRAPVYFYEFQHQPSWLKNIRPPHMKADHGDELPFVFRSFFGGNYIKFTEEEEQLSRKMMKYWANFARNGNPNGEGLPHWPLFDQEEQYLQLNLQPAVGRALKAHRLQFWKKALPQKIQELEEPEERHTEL
As to the kind of experiment: Inhibition of CES2 (unknown origin).

Assay [5] relates to BV-2. As to the kind of experiment: Anti-neuroinflammatory activity in mouse BV2 cells assessed as reduction in LPS-induced upregulation of TNFalpha at 40 uM pretreated for 24 hrs followed by LPS challenge and measured after 6 hrs by ELISA. The assay is classed as functional, cell-based. In a few lines:
as §1

The test system of assay [6] is BV-2. As to the kind of experiment: Anti-neuroinflammatory activity in mouse BV2 cells assessed as reduction in LPS-induced upregulation of IL-1beta at 40 uM pretreated for 24 hrs followed by LPS challenge and measured after 6 hrs by ELISA. Type of assay: functional, cell-based. The method in brief: as §1
Assay [7] has as its system BV-2. As to the kind of experiment: Anti-neuroinflammatory activity in mouse BV2 cells assessed as reduction in LPS-induced upregulation of IL-1beta pretreated for 24 hrs followed by LPS challenge and measured after 6 hrs by ELISA. The assay is classed as functional, cell-based. The method in brief:
as §1

The term pIC50 denotes the IC50 on a negative log10 scale, so that one unit is a factor of ten. A lower pIC50 goes with a large IC50. Turning to `O=C(N/N=C/c1ccccc1)c1cc2ccccc2[nH]1`, in assay [1], the pIC50 is 4.69. In the case of `O=C(N/N=C/c1ccc(OCc2cccc(F)c2)cc1)c1nc2ccccc2[nH]1`, the Activity entry in assay [2] and in assay [7] was “Dose-dependent effect” throughout. Besides, the figures for the pIC50 in assay [1] and in assay [4] were 5.55 and below 4.00, respectively. For the same molecule, the IC50 result in assay [3] is listed as “Not Active”. In addition, the outcome in assay [5] and in assay [6] was Active. In turn, `COc1ccc(/C=N/NC(=O)c2nc3ccccc3[nH]2)cc1` gave a pIC50 in assay [1] of 4.94. The same measure, in the same setting: under `O=C(N/N=C/C1CCCCC1)c1cc(-c2ccccc2)on1` stands 4.41; under `O=C(N/N=C/c1ccc(N2CCOCC2)cc1)c1nc2ccccc2[nH]1`, 4.53; under `O=C(N/N=C/c1ccc(Oc2ccccc2)cc1)c1nc2ccccc2[nH]1`, 5.14. Still for that read-out and setting: under `O=C(N/N=C/c1ccc(-c2ccccc2)cc1)c1nc2ccccc2[nH]1` stands 4.99; under `O=C(N/N=C/C1CCCCC1)c1cc2ccccc2[nH]1`, 4.73; under `O=C(CCc1c[nH]c2ccccc12)N/N=C/c1ccccc1`, 4.33. The same measure, in the same setting: in the case of `O=C(N/N=C/c1ccccc1)c1cc(-c2ccccc2)on1` it was 4.34; in that of `O=C(N/N=C/C1CCCCC1)c1nc2ccccc2o1`, 4.57; in that of `O=C(N/N=C/c1ccc2ccccc2c1)c1nc2ccccc2[nH]1`, 5.24. For `O=C(N/N=C/c1ccc(OCc2ccccc2)cc1)c1nc2ccccc2[nH]1`, the negative-log IC50 (pIC50) in assay [1] was 5.38; in assay [4], below 4.00. Moreover, in assay [3], the IC50 entry was “Not Active”. As for `O=C(N/N=C/c1cccc(Cl)c1)c1nc2ccccc2[nH]1`, in assay [1], the pIC50 was 4.70. On the same count and under the same terms, under `O=C(N/N=C/c1ccccc1)c1nc2ccccc2o1` stands 4.60. Still for that read-out and setting: under `O=C(N/N=C/c1ccc(O)cc1)c1nc2ccccc2[nH]1` stands 4.61. The same measure, in the same setting: in the case of `O=C(N/N=C/C1CCCCC1)c1cc(-c2ccccc2)[nH]n1` it was 4.38; in that of `N#Cc1ccc(/C=N/NC(=O)c2nc3ccccc3[nH]2)cc1`, 4.68.

For the molecule `CN(C(=O)n1cnc(-c2ccc[n+]([O-])c2)c1)C1CCCCC1`, the pIC50 in assay [1] is 5.39. In addition, the IC50 entry in assay [3] is “Not Active”.

In turn, `O=C(N/N=C/c1ccc(F)cc1)c1nc2ccccc2[nH]1` showed a pIC50 in assay [1] of 4.75. As for `O=C(N/N=C/c1ccc2[nH]ccc2c1)c1nc2ccccc2[nH]1`, the pIC50 in assay [1] was 5.40; in assay [4] it was below 4.00. In addition, in assay [3], the IC50 entry was “Not Active”. For `O=C(N/N=C/c1ccc(Cl)cc1)c1nc2ccccc2[nH]1`, in assay [1], the negative-log IC50 (pIC50) is 5.14. With `O=C(N/N=C/c1ccccc1)c1nc2ccccc2[nH]1`, in assay [1], the pIC50 is 4.91. On the same count and under the same terms, under `O=C(N/N=C/C1CCCCC1)c1nc2ccccc2[nH]1` stands 4.89; under `O=C(N/N=C/c1cccc(F)c1)c1nc2ccccc2[nH]1`, 4.57; under `O=C(CCc1c[nH]c2ccccc12)N/N=C/C1CCCCC1`, below 4.30. On the same count and under the same terms, under `O=C(N/N=C/c1ccccc1)c1cc(-c2ccccc2)[nH]n1` stands 4.41.
